Reference: ChEMBL document CHEMBL3779767, “Identification of potent and selective MTH1 inhibitors” (Bioorg Med Chem Lett, 2016)
Calls of active or inactive are those of the source.

Legend:
[1] = Plasma protein binding in human; assay type: ADME, cell-free; settings: read-out: PPB (converted)
[2] = molecular target: RAC-beta serine/threonine-protein kinase (Homo sapiens) (UniProt P31751); assay: Inhibition of partial length human AKT2 expressed in bacterial system at 1 uM
Summary of the method: (§1)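 Single-point screen within a 97-kinase profiling panel, with the test compound at 1 µM.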

[3] = molecular target: Casein kinase I isoform gamma-2 (Homo sapiens) (UniProt P78368); assay: Inhibition of partial length human CSNK1G2 expressed in bacterial system at 1 uM; summary of the method: as §1
Sequence of Casein kinase I isoform gamma-2 (Homo sapiens) (P78368 whole entry, looked up, canonical isoform): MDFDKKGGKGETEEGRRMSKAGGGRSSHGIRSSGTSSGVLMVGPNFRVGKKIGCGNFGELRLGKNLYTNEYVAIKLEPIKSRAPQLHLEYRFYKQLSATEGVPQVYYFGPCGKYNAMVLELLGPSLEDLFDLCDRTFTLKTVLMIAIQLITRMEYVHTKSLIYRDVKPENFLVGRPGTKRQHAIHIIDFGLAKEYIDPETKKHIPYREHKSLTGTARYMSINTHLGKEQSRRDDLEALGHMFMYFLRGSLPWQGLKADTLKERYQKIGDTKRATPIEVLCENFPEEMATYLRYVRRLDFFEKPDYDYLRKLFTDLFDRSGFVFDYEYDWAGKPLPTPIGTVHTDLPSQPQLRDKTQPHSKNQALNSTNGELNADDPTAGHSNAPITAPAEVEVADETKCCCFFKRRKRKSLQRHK

[4] = molecular target: Serine/threonine-protein kinase DCLK1 (Homo sapiens) (UniProt O15075); assay: Inhibition of partial length human DCAMKL1 expressed in mammalian system at 1 uM; summary of the method: as §1
Sequence of Serine/threonine-protein kinase DCLK1 (Homo sapiens) (O15075 whole entry): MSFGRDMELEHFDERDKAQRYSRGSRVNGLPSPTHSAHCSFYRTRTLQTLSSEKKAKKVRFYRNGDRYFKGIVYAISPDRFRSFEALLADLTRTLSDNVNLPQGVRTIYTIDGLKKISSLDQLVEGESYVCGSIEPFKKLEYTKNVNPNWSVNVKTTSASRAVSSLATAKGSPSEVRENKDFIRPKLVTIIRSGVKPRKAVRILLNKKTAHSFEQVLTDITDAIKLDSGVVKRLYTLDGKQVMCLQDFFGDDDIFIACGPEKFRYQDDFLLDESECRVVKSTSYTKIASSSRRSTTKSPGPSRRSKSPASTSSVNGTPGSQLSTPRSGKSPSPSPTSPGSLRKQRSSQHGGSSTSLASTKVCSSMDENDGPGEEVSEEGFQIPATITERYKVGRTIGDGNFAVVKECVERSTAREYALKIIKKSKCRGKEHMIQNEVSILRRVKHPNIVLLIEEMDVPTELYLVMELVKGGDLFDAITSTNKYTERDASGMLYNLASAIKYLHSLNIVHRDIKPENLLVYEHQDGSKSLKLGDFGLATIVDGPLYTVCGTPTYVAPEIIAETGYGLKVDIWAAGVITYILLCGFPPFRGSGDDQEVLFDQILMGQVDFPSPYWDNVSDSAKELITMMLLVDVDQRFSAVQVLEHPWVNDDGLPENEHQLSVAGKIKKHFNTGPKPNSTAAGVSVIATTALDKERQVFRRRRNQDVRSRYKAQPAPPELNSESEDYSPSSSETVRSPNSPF

[5] = molecular target: Fibroblast growth factor receptor 2 (Homo sapiens) (UniProt P21802); assay: Inhibition of partial length human FGFR2 expressed in bacterial system at 1 uM; summary of the method: as §1
Sequence of Fibroblast growth factor receptor 2 (Homo sapiens) (P21802 22-821 limits assumed): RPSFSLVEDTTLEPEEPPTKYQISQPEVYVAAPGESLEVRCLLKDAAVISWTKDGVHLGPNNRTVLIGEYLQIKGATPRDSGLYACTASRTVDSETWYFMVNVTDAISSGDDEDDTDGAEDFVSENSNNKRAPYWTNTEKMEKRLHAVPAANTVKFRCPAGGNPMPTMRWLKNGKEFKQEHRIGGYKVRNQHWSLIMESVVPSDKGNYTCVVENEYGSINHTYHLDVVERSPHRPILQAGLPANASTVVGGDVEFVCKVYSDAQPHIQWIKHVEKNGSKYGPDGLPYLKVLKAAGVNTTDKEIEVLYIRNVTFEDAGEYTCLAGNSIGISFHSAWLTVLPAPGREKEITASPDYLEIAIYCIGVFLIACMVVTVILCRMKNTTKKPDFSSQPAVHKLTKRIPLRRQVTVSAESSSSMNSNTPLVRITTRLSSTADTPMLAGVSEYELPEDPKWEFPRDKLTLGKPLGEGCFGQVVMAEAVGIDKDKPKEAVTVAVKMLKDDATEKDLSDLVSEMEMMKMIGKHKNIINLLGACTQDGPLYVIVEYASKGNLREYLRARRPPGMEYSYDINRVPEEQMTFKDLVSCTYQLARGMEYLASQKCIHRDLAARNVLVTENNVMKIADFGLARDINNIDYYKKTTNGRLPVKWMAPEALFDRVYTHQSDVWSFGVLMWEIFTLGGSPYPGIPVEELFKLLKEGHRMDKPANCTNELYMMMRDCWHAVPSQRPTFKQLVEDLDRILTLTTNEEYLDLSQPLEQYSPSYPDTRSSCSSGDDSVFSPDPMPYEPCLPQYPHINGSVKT

[6] = molecular target: Glycogen synthase kinase-3 beta (Homo sapiens) (UniProt P49841); assay: Inhibition of partial length human GSK3beta expressed in mammalian system at 1 uM; summary of the method: as §1
Sequence of Glycogen synthase kinase-3 beta (Homo sapiens) (P49841 whole entry, looked up): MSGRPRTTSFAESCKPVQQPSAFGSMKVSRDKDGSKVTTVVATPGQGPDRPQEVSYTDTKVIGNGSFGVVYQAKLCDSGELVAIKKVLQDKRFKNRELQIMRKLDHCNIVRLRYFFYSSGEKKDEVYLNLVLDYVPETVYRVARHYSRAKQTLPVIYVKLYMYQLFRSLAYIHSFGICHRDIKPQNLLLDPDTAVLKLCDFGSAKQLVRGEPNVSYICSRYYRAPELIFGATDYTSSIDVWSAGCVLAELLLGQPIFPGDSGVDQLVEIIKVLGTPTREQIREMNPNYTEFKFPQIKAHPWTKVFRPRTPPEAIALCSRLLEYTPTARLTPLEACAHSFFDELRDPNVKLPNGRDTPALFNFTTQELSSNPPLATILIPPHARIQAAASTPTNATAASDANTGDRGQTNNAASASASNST

[7] = molecular target: Serine/threonine-protein kinase PAK 4 (Homo sapiens) (UniProt O96013); assay: Inhibition of partial length human PAK4 expressed in bacterial system at 1 uM
Sequence of Serine/threonine-protein kinase PAK 4 (Homo sapiens) (O96013 whole entry, looked up): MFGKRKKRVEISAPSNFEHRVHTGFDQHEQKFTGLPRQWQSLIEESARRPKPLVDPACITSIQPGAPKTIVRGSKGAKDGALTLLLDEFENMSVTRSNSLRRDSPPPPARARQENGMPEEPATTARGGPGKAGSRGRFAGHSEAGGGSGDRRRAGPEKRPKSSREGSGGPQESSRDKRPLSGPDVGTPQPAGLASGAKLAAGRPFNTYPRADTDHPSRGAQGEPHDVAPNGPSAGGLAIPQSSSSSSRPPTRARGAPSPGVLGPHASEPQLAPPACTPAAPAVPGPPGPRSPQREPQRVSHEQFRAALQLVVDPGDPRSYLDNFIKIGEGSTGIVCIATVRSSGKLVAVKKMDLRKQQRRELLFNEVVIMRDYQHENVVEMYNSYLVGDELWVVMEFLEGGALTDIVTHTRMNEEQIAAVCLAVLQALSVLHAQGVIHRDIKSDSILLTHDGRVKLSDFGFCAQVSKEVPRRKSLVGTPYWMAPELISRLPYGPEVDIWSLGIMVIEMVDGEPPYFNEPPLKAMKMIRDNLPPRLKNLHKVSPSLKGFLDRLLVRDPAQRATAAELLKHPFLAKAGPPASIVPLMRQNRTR
Summary of the method: (§2)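 Single-concentration screen across a panel of 97 kinases, with the test compound at 1 uM.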

[8] = molecular target: 3-phosphoinositide-dependent protein kinase 1 (Homo sapiens) (UniProt O15530); assay: Inhibition of partial length human PDPK1 expressed in bacterial system at 1 uM; summary of the method: as §2
Sequence of 3-phosphoinositide-dependent protein kinase 1 (Homo sapiens) (O15530 whole entry): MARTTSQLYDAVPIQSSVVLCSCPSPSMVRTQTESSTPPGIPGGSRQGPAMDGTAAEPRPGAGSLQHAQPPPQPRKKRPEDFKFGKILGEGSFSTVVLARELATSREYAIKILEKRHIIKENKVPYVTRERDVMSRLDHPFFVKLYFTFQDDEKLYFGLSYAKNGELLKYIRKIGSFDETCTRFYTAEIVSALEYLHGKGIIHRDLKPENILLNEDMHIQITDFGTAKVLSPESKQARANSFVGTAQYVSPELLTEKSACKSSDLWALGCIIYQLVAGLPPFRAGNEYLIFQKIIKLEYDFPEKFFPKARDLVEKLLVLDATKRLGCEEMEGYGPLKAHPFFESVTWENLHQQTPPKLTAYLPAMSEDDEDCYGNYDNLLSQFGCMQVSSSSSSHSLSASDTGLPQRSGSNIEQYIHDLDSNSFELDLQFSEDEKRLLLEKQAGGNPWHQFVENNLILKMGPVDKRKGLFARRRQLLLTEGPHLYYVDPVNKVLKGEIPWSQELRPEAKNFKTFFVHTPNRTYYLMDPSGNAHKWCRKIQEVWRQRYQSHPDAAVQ

[9] = molecular target: Serine/threonine-protein kinase RIO2 (Homo sapiens) (UniProt Q9BVS4); assay: Inhibition of partial length human RIOK2 expressed in mammalian system at 1 uM; summary of the method: as §2
Sequence of Serine/threonine-protein kinase RIO2 (Homo sapiens) (Q9BVS4 whole entry, looked up): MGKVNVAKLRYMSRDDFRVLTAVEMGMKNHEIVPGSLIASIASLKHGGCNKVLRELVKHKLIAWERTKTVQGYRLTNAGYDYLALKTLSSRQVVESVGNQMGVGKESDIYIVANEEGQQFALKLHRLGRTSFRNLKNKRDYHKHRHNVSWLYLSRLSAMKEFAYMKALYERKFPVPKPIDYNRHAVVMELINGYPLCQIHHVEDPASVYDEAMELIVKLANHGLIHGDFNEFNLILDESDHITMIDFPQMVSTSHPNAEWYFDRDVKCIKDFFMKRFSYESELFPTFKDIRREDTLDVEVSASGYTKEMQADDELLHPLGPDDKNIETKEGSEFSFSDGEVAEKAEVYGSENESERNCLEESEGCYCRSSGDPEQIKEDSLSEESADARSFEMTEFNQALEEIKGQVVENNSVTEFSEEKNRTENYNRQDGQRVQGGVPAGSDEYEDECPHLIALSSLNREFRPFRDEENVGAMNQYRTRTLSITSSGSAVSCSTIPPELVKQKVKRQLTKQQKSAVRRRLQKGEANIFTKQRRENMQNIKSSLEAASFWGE

[10] = molecular target: Serine/threonine-protein kinase 32C (Homo sapiens) (UniProt Q86UX6); assay: Inhibition of partial length human YANK3 expressed in bacterial system at 1 uM; summary of the method: as §2
[11] = molecular target: Tyrosine-protein kinase ZAP-70 (Homo sapiens) (UniProt P43403); assay: Inhibition of partial length human ZAP70 expressed in mammalian system at 1 uM; summary of the method: as §2
Sequence of Tyrosine-protein kinase ZAP-70 (Homo sapiens) (P43403 whole entry): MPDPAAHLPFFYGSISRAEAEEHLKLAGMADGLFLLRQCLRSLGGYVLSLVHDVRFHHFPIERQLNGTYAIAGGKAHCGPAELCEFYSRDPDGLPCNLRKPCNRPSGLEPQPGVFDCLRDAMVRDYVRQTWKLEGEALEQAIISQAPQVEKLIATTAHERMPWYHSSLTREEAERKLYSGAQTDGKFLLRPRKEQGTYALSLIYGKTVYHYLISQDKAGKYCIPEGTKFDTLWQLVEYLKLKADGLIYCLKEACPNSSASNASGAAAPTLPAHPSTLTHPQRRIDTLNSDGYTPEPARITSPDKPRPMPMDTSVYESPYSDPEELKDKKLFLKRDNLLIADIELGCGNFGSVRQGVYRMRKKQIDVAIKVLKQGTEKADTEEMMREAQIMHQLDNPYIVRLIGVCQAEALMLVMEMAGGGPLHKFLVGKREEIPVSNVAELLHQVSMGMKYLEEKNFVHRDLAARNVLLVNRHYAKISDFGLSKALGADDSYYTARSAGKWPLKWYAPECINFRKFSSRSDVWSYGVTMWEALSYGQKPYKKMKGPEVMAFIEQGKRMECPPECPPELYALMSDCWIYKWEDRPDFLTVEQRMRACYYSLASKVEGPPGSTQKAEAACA

[12] = Cytotoxicity against human 293T cells assessed as change in phenotypic response measured after prolonged treatment; assay type: cell-based; settings: hek-293t
BJ = assay: Cytotoxicity against human BJ cells assessed as change in phenotypic response up to 50 uM; assay type: cell-based
UOK 262 = assay: Antiproliferative activity against human UOK 262 cells assessed as change in phenotypic response up to 50 uM; assay type: functional, cell-based

Cc1cnc(N)nc1OCC(C)(C)CO
Non-toxic: Activity [12] | Activity (BJ)
0.46: fraction unbound [1]
inactive: inhibition [2] | inhibition [3] | inhibition [4] | inhibition [5] | inhibition [6] | inhibition [7] | inhibition [8] | inhibition [9] | inhibition [10] | inhibition [11] | Activity (UOK 262)
